Measured values as given in ChEMBL document CHEMBL1127424, “7-azetidinylquinolones as antibacterial agents. 2. Synthesis and biological activity of 7-(2,3-disubstituted-1-azetidinyl)-4-oxoquinoline- and -1,8-naphthyridine-3-carboxylic acids. Properties and structure-activity relationships of quinolones with an azetidine moiety” (J Med Chem, 1994).
Converted amounts (≈) assume the structure as drawn. One block for each compound: values may come before it.

Tests used:
Staphylococcus aureus = test: In vitro minimum inhibitory concentration for Staphylococcus aureus ATCC 25178; assay type: functional
Method in brief: (§1)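 Serial 2-fold agar dilution in Mueller Hinton medium, run alongside a reference quinolone. Inoculum adjusted to 10⁸ cfu/mL; compound range 0.007–16 μg/mL.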

Bacillus cereus = test: In vitro minimum inhibitory concentration for Bacillus cereus ATCC 11778; assay type: functional; method in brief: as §1
Proteus vulgaris = test: In vitro minimum inhibitory concentration for Proteus vulgaris ATCC 8427; assay type: functional; method in brief: as §1
Pseudomonas aeruginosa = test: In vitro minimum inhibitory concentration for Pseudomonas aeruginosa ATCC 10145; assay type: functional; method in brief: as §1
Enterococcus faecalis = test: In vitro minimum inhibitory concentration for Streptococcus faecalis ATCC 10541; assay type: functional; method in brief: as §1
[1] = tested on: Staphylococcus epidermidis; test: In vitro minimum inhibitory concentration for Staphylococcus epidermidis ATCC 155-1; assay type: functional; method in brief: as §1
Escherichia coli = test: In vitro minimum inhibitory concentration for Escherichia coli ATCC 10799; assay type: functional; method in brief: as §1
Klebsiella pneumoniae = test: In vitro minimum inhibitory concentration to inhibit Klebsiella pneumoniae ATCC 10031; assay type: functional; method in brief: as §1
Enterobacter cloacae = test: In vitro minimum inhibitory concentration for Enterobacter cloacae ATCC 23355; assay type: functional
[2] = HPLC capacity factor (k'); assay type: ADME
Method in brief: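 Ion-pair reversed-phase HPLC on ODS-2 (10 μm) at 45 °C. Mobile phase: 10 mM sodium heptanesulfonate plus 50 mM KH2PO4 (pH 3.5)–methanol 45:55, 1 mL/min. Samples at 100 μg/mL in DMF, injected in duplicate, UV 280 nm. k' = (tR − t0)/t0.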

Morganella morganii = test: In vitro minimum inhibitory concentration for Morganella morganii ATCC 8019; assay type: functional; method in brief: as §1
Bacillus subtilis = test: In vitro minimum inhibitory concentration for Bacillus subtilis ATCC 6633; assay type: functional; method in brief: as §1

Structure (SMILES): CCn1cc(C(=O)O)c(=O)c2cc(F)c(N3CC(C)(N)C3)c(F)c21
Log k' [2]: -0.0757

Structure (SMILES): CC1(N)CN(c2c(F)cc3c(=O)c(C(=O)O)cn(C(C)(C)C)c3c2F)C1
Log k' [2]: 0.1751

Structure (SMILES): C[C@H]1[C@H](N)CN1c1nc2c(cc1F)c(=O)c(C(=O)O)cn2CCF
MIC (Staphylococcus aureus): 1 µg/mL (≈ 2.96 µM)
MIC (Bacillus cereus): 0.5 µg/mL (≈ 1.48 µM)
MIC (Proteus vulgaris): 0.5 µg/mL (≈ 1.48 µM)
MIC (Pseudomonas aeruginosa): 2 µg/mL (≈ 5.91 µM)
MIC (Enterococcus faecalis): 4 µg/mL (≈ 11.8 µM)
MIC [1]: 0.5 µg/mL (≈ 1.48 µM)
MIC (Escherichia coli): 0.12 µg/mL (≈ 0.355 µM)
MIC (Klebsiella pneumoniae): 0.06 µg/mL (≈ 0.177 µM)
MIC (Enterobacter cloacae): 0.06 µg/mL (≈ 0.177 µM)
Log k' [2]: -0.2166
MIC (Morganella morganii): 0.06 µg/mL (≈ 0.177 µM)
MIC (Bacillus subtilis): 0.12 µg/mL (≈ 0.355 µM)

Structure (SMILES): CCn1cc(C(=O)O)c(=O)c2c(N)c(F)c(N3CC(C)(N)C3)c(F)c21
Log k' [2]: 0.0367

Structure (SMILES): CCn1cc(C(=O)O)c(=O)c2cc(F)c(N3C[C@@H](N)[C@@H]3C)c(Cl)c21
MIC (Staphylococcus aureus): 0.12 µg/mL (≈ 0.339 µM)
MIC (Bacillus cereus): 0.12 µg/mL (≈ 0.339 µM)
MIC (Proteus vulgaris): 0.25 µg/mL (≈ 0.707 µM)
MIC (Enterococcus faecalis): 0.5 µg/mL (≈ 1.41 µM)
MIC [1]: 0.12 µg/mL (≈ 0.339 µM)
MIC (Escherichia coli): 0.06 µg/mL (≈ 0.17 µM)
MIC (Klebsiella pneumoniae): 0.03 µg/mL (≈ 0.0848 µM)
MIC (Enterobacter cloacae): 0.06 µg/mL (≈ 0.17 µM)
Log k' [2]: 0.16
MIC (Morganella morganii): 0.03 µg/mL (≈ 0.0848 µM)
MIC (Bacillus subtilis): 0.03 µg/mL (≈ 0.0848 µM)

Structure (SMILES): CC1(N)CN(c2c(F)c(N)c3c(=O)c(C(=O)O)cn(-c4ccc(F)cc4F)c3c2F)C1
Log k' [2]: 0.3189

Structure (SMILES): CNC1CN(c2c(F)cc3c(=O)c(C(=O)O)cn(-c4ccc(F)cc4F)c3c2Cl)C1
Log k' [2]: 0.25

Structure (SMILES): CC1(N)CN(c2c(F)cc3c(=O)c(C(=O)O)cn(CCF)c3c2F)C1
Log k' [2]: -0.1871

Structure (SMILES): CNC1(C)CN(c2cc3c(cc2F)c(=O)c(C(=O)O)cn3C(C)(C)C)C1
Log k' [2]: 0.303

Structure (SMILES): Nc1c(F)c(N2CC(N)C2)c(F)c2c1c(=O)c(C(=O)O)cn2-c1ccc(F)cc1F
Log k' [2]: 0.1424

Structure (SMILES): O=C(O)c1cn(C2CC2)c2c(F)c(N3CCC3)c(F)cc2c1=O
Log k' [2]: 0.9074

Structure (SMILES): CC1(N)CN(c2c(F)cc3c(=O)c(C(=O)O)cn(-c4ccc(F)cc4F)c3c2Cl)C1
Log k' [2]: 0.3448

Structure (SMILES): CC1(N)CN(c2nc3c(cc2F)c(=O)c(C(=O)O)cn3-c2ccc(F)cc2)C1
Log k' [2]: -0.0388

Structure (SMILES): CC1(N)CN(c2nc3c(cc2F)c(=O)c(C(=O)O)cn3-c2ccc(F)cc2F)C1
Log k' [2]: 0.0792

Structure (SMILES): CC1(N)CN(c2nc3c(cc2F)c(=O)c(C(=O)O)cn3C(C)(C)C)C1
Log k' [2]: 0.0128

Structure (SMILES): CC1(N)CN(c2nc3c(cc2F)c(=O)c(C(=O)O)cn3CCF)C1
Log k' [2]: -0.1706

Structure (SMILES): CC1(N)CN(c2c(F)cc3c(=O)c(C(=O)O)cn(CCF)c3c2Cl)C1
Log k' [2]: -0.0332

Structure (SMILES): CCn1cc(C(=O)O)c(=O)c2cc(F)c(N3CC(C)(N)C3)nc21
Log k' [2]: -0.2296

Structure (SMILES): CN(C)C1CN(c2nc3c(cc2F)c(=O)c(C(=O)O)cn3C2CC2)C1
Log k' [2]: 0.464

Other lines, results leading:

MIC (Staphylococcus aureus): 0.25 µg/mL (≈ 0.722 µM)
MIC (Bacillus cereus): 0.12 µg/mL (≈ 0.346 µM)
MIC (Proteus vulgaris): 0.25 µg/mL (≈ 0.722 µM)
MIC (Pseudomonas aeruginosa): 2 µg/mL (≈ 5.77 µM)
MIC (Enterococcus faecalis): 2 µg/mL (≈ 5.77 µM)
MIC [1]: 0.12 µg/mL (≈ 0.346 µM)
MIC (Escherichia coli): 0.25 µg/mL (≈ 0.722 µM)
MIC (Klebsiella pneumoniae): 0.12 µg/mL (≈ 0.346 µM)
MIC (Enterobacter cloacae): 0.25 µg/mL (≈ 0.722 µM)
Log k' [2]: 0.599
MIC (Morganella morganii): 0.5 µg/mL (≈ 1.44 µM)
MIC (Bacillus subtilis): 0.03 µg/mL (≈ 0.0866 µM)
Structure (SMILES): C[C@H]1N(c2cc3c(cc2F)c(=O)c(C(=O)O)cn3C2CC2)C[C@]1(C)O

Log k' [2]: 0.7188
Structure (SMILES): O=C(O)c1cn(C2CC2)c2cc(N3CCC3)c(F)cc2c1=O

Log k' [2]: 0.0374
Structure (SMILES): CC1(N)CN(c2cc3c(cc2F)c(=O)c(C(=O)O)cn3CCF)C1

Log k' [2]: -0.0356
Structure (SMILES): CCNCC1(C)CN(c2cc3c(cc2F)c(=O)c(C(=O)O)cn3C2CC2)C1

Log k' [2]: -0.0438
Structure (SMILES): CC1(CN)CN(c2c(F)cc3c(=O)c(C(=O)O)cn(C4CC4)c3c2F)C1

Log k' [2]: 0.7591
Structure (SMILES): CCC1(O)CN(c2c(F)cc3c(=O)c(C(=O)O)cn(C4CC4)c3c2F)C1

Log k' [2]: -0.0118
Structure (SMILES): CCNCC1(C)CN(c2c(F)cc3c(=O)c(C(=O)O)cn(C4CC4)c3c2F)C1

Log k' [2]: 0.0408
Structure (SMILES): CNC1(C)CN(c2nc3c(cc2F)c(=O)c(C(=O)O)cn3C2CC2)C1

Log k' [2]: 0.0294
Structure (SMILES): CC1(N)CN(c2cc3c(cc2F)c(=O)c(C(=O)O)cn3C(C)(C)C)C1

Log k' [2]: 0.2742
Structure (SMILES): CCNCC1CN(c2c(F)cc3c(=O)c(C(=O)O)cn(C4CC4)c3c2F)C1

Log k' [2]: -0.1805
Structure (SMILES): CCn1cc(C(=O)O)c(=O)c2cc(F)c(N3CC(C)(N)C3)cc21
